Results taken from ChEMBL document CHEMBL1158529, “Synthesis and biological evaluation of novel C5 halogen-functionalized S-DABO as potent HIV-1 non-nucleoside reverse transcriptase inhibitors” (Bioorg Med Chem, 2010).
The source made the active and inactive calls. The calls are words filed in the database; no cut-off is given here.

Legend:
[1] = molecular target: Human immunodeficiency virus type 1 reverse transcriptase (Human immunodeficiency virus 1, UniProt Q72547); assay: Inhibition of HIV1 reverse transcriptase by ELISA
In short: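 HIV-1 reverse transcriptase activity measured with a poly(rA)/oligo(dT)15 homopolymer template and read by HIV antigen-detection ELISA.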

[2] = molecular target: Human immunodeficiency virus type 1 reverse transcriptase (Human immunodeficiency virus 1) (UniProt Q72547); assay: Inhibition of HIV1 reverse transcriptase up to 100 uM by ELISA
In short: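 RT assay on a poly(rA)/oligo(dT)15 homopolymer template with HIV antigen-detection ELISA read-out. Compounds were tested for loss of RT activity at concentrations up to 100 µM. Values are means of three separate experiments, with triplicate variation under 15%.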

[3] = molecular target: Human immunodeficiency virus type 1 reverse transcriptase (Human immunodeficiency virus 1) (UniProt Q72547); assay: Ratio of nevirapine IC50 to compound IC50 for HIV1 reverse transcriptase
[4] = molecular target: Human immunodeficiency virus type 1 reverse transcriptase (Human immunodeficiency virus 1) (UniProt Q72547); assay: Ratio of compound IC50 to 5a3 IC50 for HIV1 reverse transcriptase

Row | IC50 [1] | SMILES | also measured
1 | > 100 µM | Cc1c(Cc2ccccc2)nc(SC(C)c2ccccc2)[nH]c1=O (centres undefined) | –
2 | 47.7 µM | Cc1ccccc1CSc1nc(Cc2ccccc2)cc(=O)[nH]1 | –
3 | > 100 µM | CC(Sc1nc(Cc2ccccc2)cc(=O)[nH]1)c1ccccc1 (centres undefined) | –
4 | 13.9 µM | O=c1[nH]c(SCCc2ccccc2)nc(Cc2ccccc2)c1Br | –
5 | 51.7 µM | CCOCSc1nc(Cc2ccccc2)c(C)c(=O)[nH]1 | –
6 | 24.9 µM | Cc1ccccc1CSc1nc(Cc2ccccc2)c(Br)c(=O)[nH]1 | –
7 | 91.1 µM | Cc1cccc(CSc2nc(Cc3ccccc3)cc(=O)[nH]2)c1 | –
8 | 12.3 µM | O=c1[nH]c(SCc2ccc3ccccc3c2)nc(Cc2ccccc2)c1Br | –
9 | – | Cc1cccc(CSc2nc(Cc3ccccc3)c(C)c(=O)[nH]2)c1 | inhibition [2]: inactive
10 | 5.62 µM | CC(C)(C)c1ccc(CSc2nc(Cc3ccccc3)c(I)c(=O)[nH]2)cc1 | –
11 | > 100 µM | CCOCSc1nc(Cc2ccccc2)cc(=O)[nH]1 | –
12 | 17.4 µM | O=c1cc(Cc2ccccc2)nc(SCCc2ccccc2)[nH]1 | –
13 | 2.4 µM | O=c1[nH]c(SCCc2ccccc2)nc(Cc2ccccc2)c1I | –
14 | 2.04 µM | O=c1[nH]c(SCc2ccc3ccccc3c2)nc(Cc2ccccc2)c1I | –
15 | – | CC(C)(C)c1ccc(CSc2nc(Cc3ccccc3)cc(=O)[nH]2)cc1 | inhibition [2]: inactive
16 | – | Cc1c(Cc2ccccc2)nc(SCc2ccc3ccccc3c2)[nH]c1=O | inhibition [2]: inactive
17 | 3.03 µM | Cc1cccc(CSc2nc(Cc3ccccc3)c(I)c(=O)[nH]2)c1 | –
18 | – | C=CCSc1nc(Cc2ccccc2)c(C)c(=O)[nH]1 | inhibition [2]: inactive

Row | IC50 [1] | SMILES | also measured
19 | – | O=c1cc(Cc2ccccc2)nc(SCc2ccc3ccccc3c2)[nH]1 | inhibition [2]: inactive
20 | 0.18 µM | O=c1[nH]c(SCCCc2ccccc2)nc(Cc2ccccc2)c1I | Ratio IC50 [3]: 23
21 | 2.93 µM | Cc1c(Cc2ccccc2)nc(SCCCc2ccccc2)[nH]c1=O | –
22 | 8.29 µM | COc1cccc(CSc2nc(Cc3ccccc3)c(I)c(=O)[nH]2)c1 | –
23 | 12.1 µM | O=c1cc(Cc2ccccc2)nc(SCOCc2ccccc2)[nH]1 | –
24 | – | O=c1cc(Cc2ccccc2)nc(SCc2ccccc2)[nH]1 | inhibition [2]: inactive
25 | 90.8 µM | COc1cccc(CSc2nc(Cc3ccccc3)cc(=O)[nH]2)c1 | –
26 | 26.7 µM | Cc1cccc(CSc2nc(Cc3ccccc3)c(Br)c(=O)[nH]2)c1 | –
27 | > 100 µM | Cc1ccccc1CSc1nc(Cc2ccccc2)c(C)c(=O)[nH]1 | –
28 | – | Cc1c(Cc2ccccc2)nc(SCc2ccc(C(C)(C)C)cc2)[nH]c1=O | inhibition [2]: inactive
29 | 8.17 µM | O=c1cc(Cc2ccccc2)nc(SCCCc2ccccc2)[nH]1 | Ratio IC50 [4]: 45
30 | 59.6 µM | Cc1c(Cc2ccccc2)nc(SCCc2ccccc2)[nH]c1=O | –
31 | 48.7 µM | COc1cccc(CSc2nc(Cc3ccccc3)c(C)c(=O)[nH]2)c1 | –
32 | – | Cc1c(Cc2ccccc2)nc(SCc2ccccc2)[nH]c1=O | inhibition [2]: inactive
33 | 4.16 µM | Cc1ccccc1CSc1nc(Cc2ccccc2)c(I)c(=O)[nH]1 | –
34 | > 100 µM | C=CCSc1nc(Cc2ccccc2)cc(=O)[nH]1 | –
35 | 19 µM | Cc1c(Cc2ccccc2)nc(SCOCc2ccccc2)[nH]c1=O | –
36 | 10.1 µM | O=c1[nH]c(SCc2ccccc2)nc(Cc2ccccc2)c1I | –

Row | SMILES | IC50 [1] | also measured
37 | CCOCn1c(Cc2ccccc2)c(C(C)C)c(=O)[nH]c1=O [EMIVIRINE] | 0.15 µM | –
